ChEMBL document CHEMBL1150350, “Evaluation of the amino acid binding site of Mycobacterium tuberculosis glutamine synthetase for drug discovery” (Bioorg Med Chem, 2008)
Calls of active or inactive are those of the source. No cut-off for these calls is given here.

Assays:
[1] = test system: Mycobacterium tuberculosis; settings: at 1 mM
[2] = Inhibition of sheep brain glutamine synthetase by transferase assay; parameters: species or system Ovis aries
[3] = target: T1, Glutamine synthetase (Glycine max, UniProt Q43760); assay: Inhibition of soybean glutamine synthetase by transferase assay
T1 sequence (Q43760 whole entry): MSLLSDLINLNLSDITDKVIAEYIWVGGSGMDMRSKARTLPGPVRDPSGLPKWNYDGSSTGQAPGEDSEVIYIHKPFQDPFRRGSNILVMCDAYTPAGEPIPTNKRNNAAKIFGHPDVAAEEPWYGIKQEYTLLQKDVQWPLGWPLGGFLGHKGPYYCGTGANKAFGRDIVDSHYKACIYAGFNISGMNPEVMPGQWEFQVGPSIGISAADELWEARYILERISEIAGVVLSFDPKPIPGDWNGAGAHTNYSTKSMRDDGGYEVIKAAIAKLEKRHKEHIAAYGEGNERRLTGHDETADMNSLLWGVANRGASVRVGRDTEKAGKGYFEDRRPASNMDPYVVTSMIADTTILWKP

[4] = test system: Mycobacterium tuberculosis; assay: Inhibition of Mycobacterium tuberculosis glutamine synthetase at 0.90 mM in water
Procedure, shortened: (§1)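 Unadenylylated MtGS from an E. coli expression strain, 7 nM subunit, in 50 mM HEPES-HCl pH 7.5 with 25 mM MgCl2, 1 mM ATP and 30 mM NH4Cl. Compound (water stock) was preincubated 20 min at RT, then 10 mM L-glutamate was added and the reaction run 60 min at RT. Released Pi was read at A635 minus a no-GS/no-ATP background. Triplicate; % of uninhibited; t-test, p<0.1.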

[5] = test system: Mycobacterium tuberculosis; assay: Activation of Mycobacterium tuberculosis glutamine synthetase at 1 mM in water
Procedure, shortened: as §1

[6] = species on record: Ovis aries; assay: Inhibition of sheep brain glutamine synthetase at 25 mM
[7] = test system: Mycobacterium tuberculosis; assay: Activation of Mycobacterium tuberculosis glutamine synthetase at 0.50 mM in water
Procedure, shortened: as §1

[8] = Inhibition of Escherichia coli glutamine synthetase by transferase assay
[9] = test system: Escherichia coli; assay: Inhibition of Escherichia coli glutamine synthetase at 1.1 mM
[10] = test system: Mycobacterium tuberculosis; assay: Inhibition of Mycobacterium tuberculosis glutamine synthetase at 0.93 mM in water
Procedure, shortened: as §1

[11] = test system: Mycobacterium tuberculosis; assay: Inhibition of Mycobacterium tuberculosis glutamine synthetase at 0.75 mM in DMSO
Procedure, shortened: (§2)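 Compound from a DMSO stock (2% v/v DMSO final) was preincubated 20 min at RT with unadenylylated MtGS (7 nM subunit) in 50 mM HEPES-HCl pH 7.5, 25 mM MgCl2, 1 mM ATP and 30 mM NH4Cl. Started with 10 mM L-glutamate, 60 min at RT. Phosphate read at 635 nm, corrected by a compound-background plate lacking GS and ATP. Triplicate, % vs uninhibited enzyme.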

[12] = test system: Mycobacterium tuberculosis; assay: Inhibition of Mycobacterium tuberculosis glutamine synthetase at 0.50 mM in water
Procedure, shortened: as §1

[13] = test system: Mycobacterium tuberculosis; assay: Inhibition of Mycobacterium tuberculosis glutamine synthetase at 1 mM in DMSO
Procedure, shortened: as §2

[14] = Inhibition of Mycobacterium tuberculosis glutamine synthetase by transferase assay
[15] = test system: Mycobacterium tuberculosis; assay: Inhibition of Mycobacterium tuberculosis glutamine synthetase at 0.20 mM in water
Procedure, shortened: as §1

[16] = target: T2, Glutamine synthetase (Salmonella typhimurium (strain LT2 / SGSC1412 / ATCC 700720), UniProt P0A1P6); assay: Inhibition of Salmonella Typhimurium glutamine synthetase by transferase assay; parameters: species or system Salmonella enterica subsp. enterica serovar Typhimurium
T2 sequence (P0A1P6 whole entry): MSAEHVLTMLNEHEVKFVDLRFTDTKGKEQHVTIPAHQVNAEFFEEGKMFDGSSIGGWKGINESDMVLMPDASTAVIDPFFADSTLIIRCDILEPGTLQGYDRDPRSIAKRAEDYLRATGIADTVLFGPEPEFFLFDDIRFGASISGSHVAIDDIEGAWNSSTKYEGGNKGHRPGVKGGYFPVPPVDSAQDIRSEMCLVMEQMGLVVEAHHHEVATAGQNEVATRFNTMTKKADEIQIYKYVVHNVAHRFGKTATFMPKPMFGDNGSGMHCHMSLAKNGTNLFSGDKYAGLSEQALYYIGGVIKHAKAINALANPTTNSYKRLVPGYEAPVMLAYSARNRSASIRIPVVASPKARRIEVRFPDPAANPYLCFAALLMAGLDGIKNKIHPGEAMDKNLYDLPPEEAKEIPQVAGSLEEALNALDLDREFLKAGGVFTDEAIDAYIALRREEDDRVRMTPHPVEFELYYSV

[17] = species on record: Ovis aries; assay: Inhibition of sheep brain glutamine synthetase at 0.5 mM by transferase assay
[18] = target: T3, Glutamine synthetase (Glycine max) (UniProt Q43760); assay: Inhibition of soybean glutamine synthetase at 0.5 mM by transferase assay
T3 sequence (whole entry): T1 sequence (Q43760 whole entry)

For `NS(=O)(=O)c1cccc(N[C@H](CO)C(=O)O)c1`, the inhibition [1] was 33%.
Compound `N[C@@H](CCNO)C(=O)O` has a Ki [2] of 7 µM, a Ki [3] of 21 µM and an inhibition [1] of 26%.
In the case of `C[S+]([O-])c1cccc(N[C@@H](CO)C(=O)O)c1` (some centres undefined), the inhibition [1] is reported as 13%.
For `CSc1cccc(NCC(=O)O)c1`, the Activity [4] was “inactive”.
For `CCOP(=O)(OCC)c1cccc(N[C@@H](CO)C(=O)O)c1`, the Activity [5] was “Active”.
For `C[S+]([O-])CC[C@H](N)C(=O)O` (some centres undefined), the inhibition [6] was 11%.
For `CSc1cccc(N[C@@H](CO)C(=O)O)c1`, the Activity [7] was “Active”.
With `N[C@@H](CCP(=O)(O)O)C(=O)O` the Ki [8] was 54 µM and the inhibition [9] was 61%.
With `O=C(O)c1cccc(N[C@H](CO)C(=O)O)c1` the Activity [5] was “Active”.
With `NC(Cc1ccc(CP(=O)(O)O)cc1)C(=O)O` (centres undefined) the Activity [10] was “inactive”.
In the case of `O=C(O)CNc1cccc(C(=O)O)c1`, the Activity [5] is reported as “Active”.
With `N[C@@H](CCCP(=O)(O)O)C(=O)O` the Activity [11] was “inactive”.
In the case of `CSc1cccc(N[C@H](CO)C(=O)O)c1`, the Activity [12] is reported as “inactive”.
`NS(=O)(=O)c1ccc2[nH]c(=O)[nH]c2c1` showed an inhibition [13] of 24%.
Work on `O=C(O)CNc1ccc(O)c(S(=O)(=O)O)c1` yielded an inhibition [1] of 48%.
With `CP(=O)(O)CCC(N)C(=O)O` (racemic) [GLUFOSINATE] the IC50 [14] was 1.9 µM.
For `NC(Cc1ccccc1CP(=O)(O)O)C(=O)O` (centres undefined), the Activity [15] was “inactive”.
In the case of `CCOP(=O)(OCC)c1cccc(N[C@H](CO)C(=O)O)c1`, the Activity [5] is reported as “Active”.
For `C[S+]([O-])c1cccc(NCC(=O)O)c1` (centres undefined), the inhibition [1] was 30%.
In the case of `NS(=O)(=O)c1cccc(N[C@@H](CO)C(=O)O)c1`, the Activity [5] is reported as “Active”.
`O=C(O)c1cccc(NC(=O)c2nc[nH]n2)c1` gave an inhibition [13] of 26%.
With `O=C(O)c1cccc(N[C@@H](CO)C(=O)O)c1` the Activity [5] was “Active”.
Compound `NC[C@H](O)CC[C@H](N)C(=O)O` has an inhibition [13] of 56%, a Ki [16] of 40 µM and an IC50 [14] of 610 µM. The inhibition [17] was 22%, the inhibition [18] was 21% and the inhibition [1] was 58%.
With `CCOP(=O)(OCC)c1cccc(NCC(=O)O)c1` the inhibition [13] was 42%.
With `CS(=O)(=O)CC[C@H](N)C(=O)O` the inhibition [6] was 67% and the inhibition [1] was 33%.
